# Source: PubChem (several laboratories)
# EBI2 block: EBI2 receptor antagonists, beta-arrestin recruitment, primary screen, cell-based, luminescence, 7a,25-OHC stimulation, uHTS; inhibition, % at 5 µM; AID 651636, 2012; G-protein coupled receptor 183 (Homo sapiens), P32249; 7a,25-OHC stimulated; actives 0.81% (n = 360,000); in the data active means inhibition above about 38%;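 further: enzyme fragment complementation signal reports receptor beta-arrestin coupling in cells; 0% = agonist plus DMSO wells and 100% = wells without agonist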
# MC4R antag cAMP: MC4R antagonists of cAMP signaling, primary screen, cell-based, TR-FRET, antagonist arm of biased-ligand search; Melanocortin receptor 4 (Homo sapiens), P32245; AID 540295, 2011; actives 0.48% (n = 360,000); inhibition, % at 6.5 µM; MC4R-expressing cells, MTII-stimulated cAMP, LANCE TR-FRET;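 active means inhibition above its plate's cutoff, the mean of tested wells on that plate plus 3 SD, cut at about 29% in these data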;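 further: 0% = Melanotan II alone and 100% = Melanotan II plus saturating MCL0020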
#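 System: U2OS-MC4R stable cell line; Technique: Eu-cAMP/anti-cAMP TR-FRET, emission 671 nm; Repeats: single well per compound; Also added: Melanotan II; Dosing: one concentration, 6.5 µM nominal; Schedule: 30-min compound, 1-h challenge, 1-h detection, room temperature.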
# HTR2A ag: mouse Htr2a agonists via beta-arrestin recruitment, primary screen, cell-based, luminescence. 5-hydroxytryptamine receptor 2A (Mus musculus), P35363. CHO-K1 mHTR2A beta-arrestin complementation; percent of 30 µM serotonin response. activation, % at 7.6 µM. actives 0.66% (n = 360,000);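 active means activation above a run cutoff, the mean activation of all tested compounds plus 3 SD, cut at about 14% in these data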;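 further: 0% = plate median of compound wells and 100% = 30 µM serotonin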
# MC4R barr agon: MC4R agonists recruiting beta-arrestin, primary screen, cell-based, luminescence, agonist arm of biased-ligand search; Melanocortin receptor 4 (Homo sapiens), P32245; AID 540308, 2011; U2OS MC4R beta-arrestin complementation; percent of melanotan II response, DMSO zero; actives 0.98% (n = 360,000); activation, % at 8.9 µM;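 active means activation above a per-plate cutoff, the mean activation of sample wells on that plate plus 3 SD, cut at about 8% in these data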
# MC4R barr conf: MC4R beta-arrestin agonists, retest, confirmation, cell-based, luminescence, U2OS; activation, % at 8.9 µM; actives 31% (n = 2,400); U2OS MC4R beta-arrestin recruitment; scaled DMSO 0%, Melanotan II 100%; shares compounds with MC4R barr agon; AID 602192, 2012;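 active means mean activation across replicates above the hit cutoff set in the earlier primary screen, cut at about 8% in these data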
# MOR-DOR barr ag: agonists of MOR-DOR heterodimerization, counter-screen for MC4R biased agonist project, cell-based, luminescence; AID 602194, 2012; U2OS PathHunter beta-arrestin, beta-gal luminescence; percent of deltorphin B response, DMSO zero; actives 5.8% (n = 2,400); shares compounds with MC4R barr agon; activation, % at 9.2 µM;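 active means mean activation across replicates exceeds the hit threshold derived in the earlier primary screen, cut at about 18% in these data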;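 further: 100% = deltorphin B at 0.9 µM final and 0% = DMSO alone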
# Target sequence (P35372 whole entry, looked up): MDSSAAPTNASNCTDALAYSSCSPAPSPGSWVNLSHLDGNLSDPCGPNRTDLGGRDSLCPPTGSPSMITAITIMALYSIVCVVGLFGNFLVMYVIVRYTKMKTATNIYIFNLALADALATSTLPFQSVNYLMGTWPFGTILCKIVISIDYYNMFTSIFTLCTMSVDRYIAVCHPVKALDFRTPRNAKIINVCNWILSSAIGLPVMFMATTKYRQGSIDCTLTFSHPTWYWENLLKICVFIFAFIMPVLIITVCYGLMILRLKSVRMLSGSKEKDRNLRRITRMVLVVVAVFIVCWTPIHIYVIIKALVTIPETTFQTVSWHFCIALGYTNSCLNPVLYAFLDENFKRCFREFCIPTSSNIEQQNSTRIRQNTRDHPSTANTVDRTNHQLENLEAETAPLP
# Target sequence (P41143 whole entry, looked up): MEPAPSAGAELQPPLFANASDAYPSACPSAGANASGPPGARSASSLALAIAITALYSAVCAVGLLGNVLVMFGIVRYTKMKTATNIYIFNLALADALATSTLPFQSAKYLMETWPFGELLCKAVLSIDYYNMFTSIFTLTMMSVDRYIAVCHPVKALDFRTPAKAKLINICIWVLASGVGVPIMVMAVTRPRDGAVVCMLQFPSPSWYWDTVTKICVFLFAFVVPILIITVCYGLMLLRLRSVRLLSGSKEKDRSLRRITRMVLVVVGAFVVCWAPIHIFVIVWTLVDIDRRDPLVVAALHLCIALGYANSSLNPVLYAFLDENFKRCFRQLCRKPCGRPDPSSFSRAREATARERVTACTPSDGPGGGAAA
# * = called active by the depositor; · = no result given; ! = not confirmed by another sample. An excerpt weighted towards active compounds, which were near 2.8% of everything screened.
SMILES,EBI2 block,MC4R antag cAMP,HTR2A ag,MC4R barr agon,MC4R barr conf,MOR-DOR barr ag
Cc1ccccc1OCc1n(CC(=O)OC2CC(C)CCC2C(C)C)c2ccccc2[n+]1C (stereo not given),-4.1,-3.3,-5.5,23.2*,41.2*,27.3*
CCNc1ccc(C(=O)OCC(=O)NCc2ccccc2Cl)cc1[N+](=O)[O-],0.3,-0.1,-1.6,16.0*,7.0,3.1
O=c1[nH]c(-c2ccc(-c3cccc(Cl)c3)o2)nc2ccccc12,3.7,-3.0,1.5,12.6*,-1.6,2.4
CCOc1ccc(N/C=C/C(=O)c2ccccc2)c([N+](=O)[O-])c1,7.9,-12.4,0.5,27.1*,3.7,3.0
NC(COCc1ccccc1)c1csc(NC(=O)Nc2cccc(C(F)(F)F)c2)n1 (stereo not given),3.4,11.9,-2.1,6.4,·,·
COc1ccc(NC(=O)C23CC4CC(CC(Cl)(C4)C2)C3)cc1S(=O)(=O)N1CCOCC1,-14.5,7.2,-5.1,0.8,·,·
CSCCC(NS(=O)(=O)c1ccc(Cl)cc1)C(=O)OCC(=O)c1c(C)[nH]c2ccccc12 (stereo not given),4.6,-11.1,4.7,11.5*,3.0,9.2
CN1C(=O)[C@H]2[C@@H](c3ccc(C(F)(F)F)cc3)N[C@]3(CCCN(Cc4ccc(Cl)cc4)C3=O)[C@H]2C1=O,12.1,15.9,-2.5,9.7*,-3.0,2.4
COc1ccc(NC(=O)CN(C)CC(=O)Nc2ccc(Cl)c(S(=O)(=O)N(C)C)c2)cc1,-13.2,-2.0,-4.8,-1.9,·,·
Cc1ccc(NCC(=O)N/N=C/c2cccc(Oc3ccccc3)c2)cc1,43.6,-0.7,-0.2,23.6*,3.7,3.3
O=C(Cc1coc2ccc3ccccc3c12)Nc1nnc(C2CC2)s1,-3.1,-5.0,11.8,27.4*,9.5*,3.7
CC1(C)Oc2ccc3ccc(=O)oc3c2/C(=C/Nc2ccc(O)cc2)C1=O,17.3,24.1,5.0,11.0*,23.0*,5.0
O=C(NCc1ccc2[nH]c3c(c2c1)CCCC3)c1ccc(S(=O)(=O)N2CCCC2)cc1,-6.7,15.6,-5.2,0.0,·,·
O=C(Nc1ccccc1)Nc1sccc1-c1nc2ccccc2s1,2.0,26.5,-2.7,16.6*,4.8,5.3
NC(Cc1ccc(C(F)(F)F)cc1)c1csc(NC(=O)NCCc2ccccc2)n1 (stereo not given),-2.9,10.4,3.3,14.1*,22.1*,18.1*
O=c1c(Cl)c(N/N=C/c2ccc(Cl)cc2)cnn1-c1ccccc1,-11.9,2.9,0.1,18.4*,9.4*,4.6
O=C(CCCc1c[nH]c2ccccc12)NCC1COc2ccccc2O1 (stereo not given),6.5,2.9,-6.0,-2.8,·,·
CSc1ccc(CN2CCC2(C)C(=O)Nc2cccc(Oc3ccccc3)c2)cc1 (stereo not given),23.9,8.9,-4.0,0.4,·,·
COc1ccc(C(=Cc2cc(OC)c(OC)cc2[N+](=O)[O-])C(=O)O)cc1,-6.5,2.9,1.7,-1.3,·,·
COC(=O)c1cccnc1-n1c(=O)c2cccnc2n(Cc2cccc(OC)c2)c1=O,-4.3,5.9,2.0,-0.1,·,·
O=C(Nc1nnc([C@H]2C[C@H](O)[C@@H](CO)O2)s1)c1cccc(OC(F)(F)F)c1,-2.8,-1.8,3.3,0.2,·,·
COc1ccc(C(=O)C(=O)N2CCN(c3ccc(C)cc3)CC2)cc1OC,4.0,·,-1.0,·,·,·
S=c1[nH]cc(-c2ccc(Cl)cc2)n1Cc1ccccc1,0.6,-1.9,0.2,18.9*,2.6,10.6
O=C(Nc1cc(Cl)ccc1O)C1CC(c2c(F)cccc2Cl)=NO1 (stereo not given),14.4,14.1,-3.6,0.3,·,·
CCOC(=O)C1CCN(C(=S)Nc2ccc(CC)cc2)CC1,13.7,3.0,2.6,-0.2,·,·
SMILES,EBI2 block,MC4R antag cAMP,HTR2A ag,MC4R barr agon,MC4R barr conf,MOR-DOR barr ag
Cn1c(=O)c(C(=O)CSc2ccccc2)c(N)n(Cc2ccccc2)c1=O,4.2,-1.5,3.2,29.5*,0.9,8.7
CCc1nc2c(OCc3cccc(Cl)c3)cccn2c1N(C)C(=O)c1ccco1,4.9,-1.7,6.7,0.9,·,·
O=c1c2ccccc2sn1-c1ccccc1,13.1,-7.4,5.3,0.0,·,·
COc1ccc(C2CC=C(C(C)=O)CN2S(=O)(=O)c2ccccc2)cc1 (stereo not given),-1.3,·,-0.1,·,·,·
COc1cccc2sc(N(CCCN(C)C)C(=O)c3sc4ccccc4c3Cl)nc12,0.4,-10.6,5.1,17.4*,20.4*,24.4*
COc1ccccc1NC(=O)Nc1nc(C(N)Cc2ccc(C(F)(F)F)cc2)cs1 (stereo not given),-8.9,-2.0,5.5,20.7*,11.3*,14.1
Nc1cc(Cl)cc2c1-c1ccc(Cl)cc1C2,-7.5,-5.0,4.1,1.4,·,·
Cc1ccc(C(C)C)c(OCC(=O)NNCC(=O)Nc2cccc(F)c2)c1,1.8,-0.6,8.2,13.7*,10.2*,6.2
OC(CNCCc1ccc(C(F)(F)F)cc1)COc1ccc2ccccc2c1 (stereo not given),2.1,6.5,0.5,11.8*,9.4*,7.2
COc1cc(C(=O)NC(=S)Nc2ccc(NC(=O)c3ccco3)cc2)cc(OC)c1OC,-13.2,-2.3,2.6,10.6*,-0.4,4.5
O=C(Nc1ccc2ccccc2c1)c1cnccn1,-9.6,2.4,-0.4,0.8,·,·
NC(Cc1ccc(C(F)(F)F)cc1)c1csc(Nc2ccc(C(=O)c3ccccc3)cc2)n1 (stereo not given),-3.2,6.8,1.5,12.7*,14.3*,14.3
CCOC(=O)c1sc2nc(C)nc(N3CCN(c4ncccn4)CC3)c2c1C,20.4,2.6,0.6,0.1,·,·
CCN(CC)C(=O)c1cccc(-c2csc(C(C)(O)c3ccc(F)c(F)c3)n2)c1 (stereo not given),14.3,-5.4,-4.9,0.8,·,·
O=C(COC(=O)c1cc([N+](=O)[O-])ccc1NCc1ccccc1Cl)NCC(F)(F)F,17.9,2.0,1.3,12.7*,3.7,4.3
COc1cccc(/C=N/Nc2ccc([N+](=O)[O-])cn2)c1O,-10.3,-3.1,-1.0,23.0*,14.6*,4.7
C=CCNC(=S)N/N=C/c1ccc(-c2cc(Cl)ccc2Cl)o1,1.5,-4.6,-3.4,0.7,·,·
Cc1cccc(NCC(=O)N/N=C\c2cccc(Oc3ccccc3)c2)c1,21.9,-1.9,-1.3,11.9*,3.3,3.6
COc1ccc2c(c1)c1nc3ccccc3nc1n2Cc1ccc(OC)c(OC)c1,24.8,7.3,-7.8,11.3*,0.6,2.9
